HSF1 inh – HSF1 inhibitors in luciferase reporter cells, primary screen, cell-based, NIH3T3, luminescence; NIH3T3-HGL HSE-luciferase, MG132-induced, luminescence 8 h; hits give low values; 0.77% of 300,000 active; activity change, negative = inhibition, % at 7.5 µM (by protocol);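 active = more than half of replicate wells show activity change below -50%, luminescence cut by over half; inconclusive = some wells, but at most half, below -50%; inactive = no replicate well below -50%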;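 note: luciferase reports HSF-1 transcriptional activity via heat shock element; 0% = median of DMSO wells and -100% = zero luminescence signal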
697 NFkB inh – inhibitors of PMA/ionomycin-induced NF-kB reporter, 697 cells, primary screen, B-cell NF-kB inhibitor project, cell-based, luminescence, uHTS; 697 B-cell NF-kB luciferase reporter, 16 h; inhibition, % at 4 µM; 0.33% of 330,000 active; in the data active = inhibition above about 35%
GPR7 antagonist – GPR7 receptor antagonists, primary screen, cell-based, fluorescence, single concentration; Neuropeptides B/W receptor type 1 (Homo sapiens), P48145; GPR7-expressing cells, fluorescence antagonist assay; inhibition, % at 4.4 µM; 1.1% of 290,000 active; in the data active = inhibition above about 16%, passing the limit was not always enough;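 note: cells stimulated with the agonist NPW; 0% = agonist with vehicle and 100% = vehicle without agonist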
Target sequence (P48145 whole entry, looked up): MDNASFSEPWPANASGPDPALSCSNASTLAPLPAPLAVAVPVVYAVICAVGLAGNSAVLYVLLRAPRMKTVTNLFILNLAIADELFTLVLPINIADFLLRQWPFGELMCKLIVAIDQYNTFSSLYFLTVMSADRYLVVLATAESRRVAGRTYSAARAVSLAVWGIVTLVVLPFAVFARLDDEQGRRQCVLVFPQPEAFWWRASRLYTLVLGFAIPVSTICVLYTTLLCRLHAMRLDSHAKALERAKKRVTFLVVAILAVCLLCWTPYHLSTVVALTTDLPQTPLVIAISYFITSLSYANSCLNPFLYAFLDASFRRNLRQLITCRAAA
Jurkat NFkB inh – inhibitors of induced NF-kB luciferase reporter, primary screen, TCR NF-kB activation inhibitor project, cell-based, luminescence, uHTS | Jurkat, PMA/ionomycin-induced NF-kB luciferase reporter | AID 435003, 2010 | 0.53% of 330,000 active | inhibition, % at 4 µM; in the data active = inhibition above about 50%
T cruzi inh – inhibitors of intracellular T. cruzi growth, primary screen, luminescence, NIH3T3 host cells; 1.4% of 300,000 active; T. cruzi beta-gal in NIH3T3, 90 h; inhibition, % (no concentration beside the values);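 active = mean inhibition across valid replicates above about 55%, limit read from the data; inconclusive = mean below that limit but half or more replicates reach it; inactive = mean below it, under half of replicates reach it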;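 note: signal also drops with host cell toxicity which is not excluded here; 0% = plate median of DMSO wells and 100% = zero luminescence signal; higher percent means less beta-gal luminescence so fewer parasites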
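assay system = mouse NIH/3T3 fibroblasts infected with β-gal-expressing T. cruzi Tulahuen C4 | input = 5,000 NIH/3T3 host cells per well | buffer or medium = DMEM plus 2% FBS | timing = 3 h host attachment, then at least 90 h co-culture | measured by = GalScreen luminescence, 60 min | evaluation = luminescence reflecting intracellular parasite burden, expressed as percent inhibition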
HSF1 activator – HSF-1 activators, primary screen, NIH3T3-HGL cells, MG132 stress, luminescence, single point. NIH3T3-HGL HSF-1 luciferase reporter, 8 h; 100% = twice DMSO control signal. activation, % at 9 µM. 1.7% of 300,000 active;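 active = mean replicate activation of at least 50% with a set share of replicates each reaching 50%; inconclusive = only one of those two conditions met; inactive = mean below 50% and too few replicates reaching it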;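 note: 0% = median of the neutral control wells and 100% = twice that signal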
* hit, by the source's call; ? = inconclusive; / = no result shown. In the library only some 4.8% were active in any assay of this set; here they are far more common.

SMILES | HSF1 inh | 697 NFkB inh | GPR7 antagonist | Jurkat NFkB inh | T cruzi inh | HSF1 activator
O=C(O)c1cccc(Nc2ccnc(Nc3cccc(C(=O)O)c3)n2)c1 | -55* | 18 | -18 | 40 | -8 | -60
CC(c1nc2ccccc2c(=O)[nH]1)N1CCN(C)CC1 (stereo not given) | -4 | 17 | -9 | 0 | 33 | -3
Cc1ccc(NC(=O)CN(C)C(=O)Cn2ncc(Cl)c(Cl)c2=O)cc1 | 29 | / | 2 | / | -14 | 52*
COc1ccc(NCc2nnc(SCC(=O)Nc3cc(C(F)(F)F)ccc3Cl)o2)cc1 | -60* | 5 | 13 | -5 | -2 | -67
COc1cc(C2SCC(=O)N2Cc2ccccc2)ccc1O (stereo not given) | 3 | 2 | -2 | 11 | -6 | 1
COC(=O)c1nn(-c2cccc(C(F)(F)F)c2)c(=O)cc1Sc1ccccn1 | -52* | -11 | 8 | -2 | -31 | -65
Cc1nnc(SCCN2CCOCC2)c2nn(-c3ccccc3F)c(C)c12 | -8 | / | -9 | / | 5 | -1
CCOC(=O)Cc1csc(NC(=O)c2sc3nc4cc(C)ccc4cc3c2N)n1 | 4 | -13 | 3 | -5 | 5 | -1
CCOc1cc(CN2CCC(CO)(Cc3cccc(C(F)(F)F)c3)CC2)ccc1OC | 2 | -14 | 0 | -4 | 45 | -3
CC(C)c1cc(C(=O)N2CCCC(N3CCN(c4ccc(F)cc4)CC3)C2)no1 (stereo not given) | -3 | 13 | -3 | 15 | 3 | -3
CC(C)C(=O)N1CCN(c2ccc(NC(=O)c3ccc([N+](=O)[O-])o3)cc2)CC1 | 33 | -6 | -7 | 15 | 50 | ?
C/C(=N\NC(=O)c1ccccc1O)c1ccc(NC(=O)Cc2ccccc2)cc1 | 15 | -77 | -3 | -17 | -7 | 16
Cc1ccc(CC(=O)Nc2cccc([N+](=O)[O-])c2)cc1 | -32 | -11 | 19* | -4 | -6 | -46
COc1cccc(C(=O)C2CCCN(Cc3ccc(OC)c(Cn4cncn4)c3)C2)c1 (stereo not given) | -3 | -8 | -11 | 3 | 58* | -18
O=C(Oc1ccc(NC2=NS(=O)(=O)c3ccccc32)cc1)c1cccnc1 | 16 | 6 | -5 | 1 | -8 | 52*
Cc1nn(-c2nc3ccccc3s2)c(N)c1-c1ccc(Cl)cc1 | 27 | -77 | 4 | -60 | 30 | 49
CC(=O)NCc1ccc(-c2nc3ccccc3s2)cc1 | 9 | -174 | 5 | -148 | 5 | 26
CCc1ccccc1N(CC)C(=O)CCc1nc(-c2ccc(C)cc2)no1 | -1 | -5 | -14 | 9 | 16 | 11
CCCN(CC(=O)Nc1ccccc1OC)C(=O)c1ccncc1 | -4 | 1 | 0 | 1 | -8 | 4
O=C(Nc1cc(Cl)ccc1-n1cncn1)c1ccc([N+](=O)[O-])s1 | -17 | 19 | -14 | 6 | 69* | -26
COCCNc1nc(-c2cc(C)n(CCc3ccc(OC)cc3)c2C)cs1 | -8 | 12 | -12 | 0 | 60* | -21
CCOc1ccc(CN2CCC(n3nccc3NC(=O)c3ccccc3OC)CC2)cc1 | -1 | 4 | -14 | 5 | 62* | 2
COc1ccccc1N1CCN(C2CC(=O)N(c3ccc(F)cc3)C2=O)CC1 (stereo not given) | 1 | -1 | -12 | 9 | -6 | 12
CCC[N+]1(CC#CCC(c2ccccc2)c2ccccc2)CCCCC1 | -3 | 3 | 10 | 35 | 64* | -12
Cc1ccnc(NS(=O)(=O)c2ccc(NC(=O)c3ccc([N+](=O)[O-])s3)cc2)n1 | 1 | -4 | -10 | 1 | 67* | -4
SMILES | HSF1 inh | 697 NFkB inh | GPR7 antagonist | Jurkat NFkB inh | T cruzi inh | HSF1 activator
CC12CCC(C(=O)N3CCN(C(c4ccccc4)c4ccccc4)CC3)(OC1=O)C2(C)C (stereo not given) | 11 | -27 | -6 | -2 | 56* | 17
O=C(NCc1ccccc1)C1CCCN(S(=O)(=O)c2ccc(Br)cc2)C1 (stereo not given) | 4 | -5 | -23 | 22 | 12 | 0
Cc1cccc(OCC(=O)N2CCc3ccccc3C2)c1 | 12 | -16 | 11 | -17 | -14 | 17
NC(=S)N/N=C/c1ccccc1OCCSc1ccc(Cl)cc1 | 30 | 7 | 1 | -13 | 57* | 32
O=C(N/N=C/c1cc([N+](=O)[O-])ccc1O)c1ccncc1 | -54* | 8 | -9 | 2 | -2 | -61
COc1ccc(-n2nc3c(N4CCC(C(=O)N5CCC(C)CC5)CC4)nnc(C)c3c2C)cc1 | 17 | -21 | 6 | 36 | 30 | 55*
O=C(CSc1c2c(nc3cc(Cl)ccc13)CCCC2)NCCN1CCOCC1 | 43 | -10 | -2 | 2 | 27 | 65*
N#Cc1cccc(NCC(=O)Nc2ccc3c(c2)OCCO3)c1 | 36 | -71 | -8 | -141 | -16 | 68*
CCC(=O)Nc1nc2ccccc2n1Cc1ccc(Cl)cc1 | -1 | -3 | -3 | 3 | 62* | -5
Clc1cccc(N/N=C(\Cc2nc3ccccc3[nH]2)c2ccccc2)c1 | 19 | -50 | 6 | -25 | 15 | 70*
Cc1cc(S(=O)(=O)N2CCOCC2)ccc1OCC(=O)Nc1ccc(F)cc1F | -4 | 4 | -15 | 4 | 1 | 0
CCc1ccccc1NC(=O)N1CCCc2ccccc21 | -39 | 6 | 4 | -10 | 7 | -42
CC(=O)N[C@@H](Cc1c[nH]c2ccccc12)C(=O)NCCc1ccc(S(N)(=O)=O)cc1 | -6 | -18 | 7 | -18 | -15 | -19
Cc1ccc(CN2CCN(Cc3ccc(-n4cccn4)cc3C)CC2CCO)cc1 (stereo not given) | -1 | -36 | -5 | 4 | 62* | -9
COc1ccc(S(=O)(=O)N2CCc3ccccc32)cc1C(=O)Nc1ccc(C(N)=O)cc1 | 0 | -6 | / | 13 | 11 | 2
O=C(Nc1ccc2c(c1)OCCO2)NC1(C(F)(F)F)Oc2ccccc2O1 | -67* | -35 | -11 | 22 | -7 | -72
CCOC(=O)c1c(-c2ccc(C)o2)csc1NC(=O)CN1CCCCC1 | 4 | -4 | -5 | -7 | 18 | 18
CCn1c(=O)c(C(=O)Nc2ccccc2F)c(O)c2ccccc21 | -78* | -34 | -15 | -8 | -9 | -82
Cc1ccc(S(=O)(=O)C2(C(=O)NCCc3ccccc3)CC2)cc1 | 3 | -1 | -4 | 11 | -2 | 8
CCOCCCNCc1ccc(OCCC(C)C)c(OC)c1 | -1 | 4 | -13 | 0 | 63* | -10
c1ccc(N2CCN(CC3CCCCC3)CC2)cc1 | -5 | 5 | -6 | 0 | -6 | -22

Screening data as filed in PubChem.
